In brackets after ≈: the same amount, converted by molar mass. Activity calls are given as the source filed them. The rule behind the calls is not given here.
How the values were obtained:
Mus musculus [1] = assay: Antiinflammatory activity in ICR mouse assessed as inhibition of picryl chloride-induced contact hypersensitivity reaction administered topically on left ear after 24 hrs; type: functional
Procedure, shortened: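 Mice sensitized with picryl chloride; test agent applied topically at 0.1 mg/ear in acetone. Percent inhibition is the drug-treated group's percent response relative to the control group, n = 5, reported as the mean of 5 animals.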

[2] = Antioxidant activity assessed as suppression of H2O2/cobalt2+-mediated hydroxyl radical formation by luminol-based […] assay; type: physicochemical
[3] = Antioxidant activity assessed as suppression of H2O2/DETAPAC-Fe2+-mediated hydroxyl radical formation by measuring oxidation of dihydrorhodamine after 5 mins by fluorescence assay; type: physicochemical
Mus musculus [4] = assay: Antiinflammatory activity in mouse assessed as inhibition of picryl chloride-induced contact hypersensitivity reaction at 10 mg/kg, po administered 30 mins prior to picryl chloride challenge; type: functional, organism-based
Procedure, shortened: (§1)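 Mice sensitized with picryl chloride one week before the study. Oral dose given 30 min before picryl chloride challenge. Data are mean ± SEM, n = 5/group, analysed by Dunnett's test.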

Mus musculus [5] = assay: Antipruritic activity in mouse assessed as inhibition of substance P-induced pruritus at 30 mg/kg administered 30 mins prior to substance P challenge measured over 60 mins; type: functional, organism-based
Procedure, shortened: (§2)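 Oral dose given 30 min before substance P challenge. Scratches counted over 60 min. Data are mean ± SEM, n = 7–8/group, analysed by Dunnett's test.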

[6] = Solubility of the compound in phosphate buffer solution at pH 7.4; type: physicochemical
Procedure, shortened: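 Solubility taken as the amount dissolved in phosphate buffer solution at pH 7.4, in […].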

Liver microsome [7] = assay: Metabolic stability in human liver microsomal fraction assessed per mg of protein; type: ADME; conditions: microsomes
Procedure, shortened: (§3)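 Metabolic stability measured in human or rat liver microsomal fraction. Reported as mL/min/mg protein.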

Liver microsome [8] = assay: Metabolic stability in rat liver microsomal fraction assessed per mg of protein; type: ADME; conditions: microsomes; procedure, shortened: as §3
[9] = Apparent permeability in human Caco2 cells; type: ADME, cell-based; conditions: Caco-2
Procedure, shortened: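 Caco-2 monolayer permeability reported as apparent permeability (Papp), in units of 10^-6 cm/s.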

[10] = Clearance in mouse at 1 mg/kg, iv; type: ADME, organism-based; conditions: in vivo
Procedure, shortened: (§4)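 Mouse plasma PK after a single 1 mg/kg iv injection. Clearance (mL/min/kg) and steady-state volume of distribution (L/kg) derived from the plasma concentration profile.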

[11] = Volume of distribution at steady state in mouse at 1 mg/kg, iv; type: ADME, organism-based; conditions: in vivo, read-out: Vdss; procedure, shortened: as §4
[12] = AUC in mouse at 1 mg/kg, iv; type: ADME, organism-based; conditions: in vivo
Procedure, shortened: (§5)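 Mouse pharmacokinetic study with single dosing, intravenous at 1 mg/kg or oral at 10 mg/kg. Plasma drug concentrations were measured, and AUC was taken from the plasma concentration curve. The same study also gave CL and Vdss (iv), Cmax (po) and oral bioavailability.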

[13] = AUC in mouse at 10 mg/kg, po; type: ADME, organism-based; conditions: in vivo; procedure, shortened: as §5
[14] = Cmax in mouse at 10 mg/kg, po; type: ADME, organism-based; set-up: dose 10 mg/kg, route oral; conditions: in vivo
Procedure, shortened: (§6)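 Mouse plasma PK after 10 mg/kg oral dosing. Cmax in ng/mL. Bioavailability derived from oral AUC compared with AUC after a 1 mg/kg iv dose.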

[15] = Oral bioavailability in mouse at 10 mg/kg; type: ADME, organism-based; conditions: in vivo; procedure, shortened: as §6
Mus musculus [16] = assay: Antiinflammatory activity in po dosed mouse assessed as inhibition of picryl chloride-induced contact hypersensitivity reaction administered 30 mins prior to picryl chloride challenge; type: functional, organism-based; procedure, shortened: as §1
Mus musculus [17] = assay: Antipruritic activity in mouse assessed as inhibition of substance P-induced pruritus at 10 mg/kg administered 30 mins prior to substance P challenge measured over 60 mins; type: functional, organism-based; procedure, shortened: as §2
[18] = target: Dual specificity mitogen-activated protein kinase kinase; MEK1/2 (Homo sapiens) (UniProt P36507+Q02750); assay: Inhibition of MEK1/2 (unknown origin); type: protein assay
Chain of Dual specificity mitogen-activated protein kinase kinase; MEK1/2 (Homo sapiens) (P36507 whole entry, looked up): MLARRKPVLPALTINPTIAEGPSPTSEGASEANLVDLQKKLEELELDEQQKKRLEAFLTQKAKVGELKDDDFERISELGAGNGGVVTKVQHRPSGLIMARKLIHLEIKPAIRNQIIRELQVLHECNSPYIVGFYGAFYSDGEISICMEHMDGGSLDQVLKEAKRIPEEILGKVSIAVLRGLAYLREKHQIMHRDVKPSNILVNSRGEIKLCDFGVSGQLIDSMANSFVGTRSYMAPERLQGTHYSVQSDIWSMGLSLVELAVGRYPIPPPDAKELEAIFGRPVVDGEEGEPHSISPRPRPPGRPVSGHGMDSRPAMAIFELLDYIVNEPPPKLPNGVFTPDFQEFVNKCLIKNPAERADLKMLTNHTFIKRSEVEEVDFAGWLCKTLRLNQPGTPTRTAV
Chain of Dual specificity mitogen-activated protein kinase kinase; MEK1/2 (Homo sapiens) (Q02750 whole entry, looked up): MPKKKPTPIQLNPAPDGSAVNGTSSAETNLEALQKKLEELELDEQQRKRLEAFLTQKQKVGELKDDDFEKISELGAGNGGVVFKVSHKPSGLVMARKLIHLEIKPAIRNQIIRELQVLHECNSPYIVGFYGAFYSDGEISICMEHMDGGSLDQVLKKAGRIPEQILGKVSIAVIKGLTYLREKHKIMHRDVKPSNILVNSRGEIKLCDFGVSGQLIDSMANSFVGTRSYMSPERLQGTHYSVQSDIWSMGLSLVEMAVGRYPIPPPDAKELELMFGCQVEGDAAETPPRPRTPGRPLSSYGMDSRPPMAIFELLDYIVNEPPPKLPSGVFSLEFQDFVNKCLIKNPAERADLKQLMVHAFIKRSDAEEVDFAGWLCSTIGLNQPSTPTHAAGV

Cc1c(O)c(C)c(C(=O)Nc2c(N)n(-c3cccc(C(=O)O)c3)c(=O)n(C)c2=O)c2c1CC(C)(C)O2
inhibition (INH) (Mus musculus [1]): 9%

Cc1c(C)c2c(c(C)c1O)CCC(C)(C(=O)O)O2 (stereo unspecified) [TROLOX]
IC50 [2]: 9.7 µM | IC50 [3]: 24 µM

Cc1ccc(-n2c(N)c(NC(=O)c3c(C)c(O)c(C)c4c3OC(C)(C)C4)c(=O)n(C)c2=O)cc1
inhibition (INH) (Mus musculus [1]): 30%

CCOc1cccc(-n2c(N)c(NC(=O)c3c(C)c(O)c(C)c4c3OC(C)(C)C4)c(=O)n(C)c2=O)c1
inhibition (INH) (Mus musculus [1]): 16%

O=C1O[C@H]([C@@H](O)CO)C(O)=C1O [ASCORBIC ACID]
IC50 [2]: 82 µM | IC50 [3]: 54 µM

C[C@]12C=CC(=O)C=C1CC[C@@H]1[C@@H]2[C@@H](O)C[C@@]2(C)[C@H]1CC[C@]2(O)C(=O)CO
inhibition (Mus musculus [4]): Active

O=c1[nH]c2ccccc2n1CCCN1CCN(C(c2ccccc2)c2ccccc2)CC1
inhibition (Mus musculus [5]): Active

Cc1ccc(-n2c(N)c(NC(=O)c3c(C)c(O)c(C)c4c3OC(C)(C)C4)c(=O)n(C)c2=O)cc1C
inhibition (INH) (Mus musculus [1]): 45%

CCc1cccc(-n2c(N)c(NC(=O)c3c(C)c(O)c(C)c4c3OC(C)(C)C4)c(=O)n(C)c2=O)c1
inhibition (INH) (Mus musculus [1]): 14%

Cc1cccc(-n2c(N)c(NC(=O)c3c(C)c(O)c(C)c4c3OC(C)(C)C4)c(=O)n(C)c2=O)c1
inhibition (INH) (Mus musculus [1]): 52% | solubility [6]: 21 µg/mL (≈ 45.2 µM) | Stability (Liver microsome [7]): 19 µL/min/mg | Stability (Liver microsome [8]): < 10 µL/min/mg | Papp [9]: 14 ×10⁻⁶ cm/s | clearance [10]: 18 mL/min/kg | Vd [11]: 1 L/kg | AUC [12]: 927 ng·h/mL | AUC [13]: 1100 ng·h/mL | Cmax [14]: 511 ng/mL | bioavailability [15]: 12% | inhibition (Mus musculus [16]): Dose-dependent effect | inhibition (Mus musculus [17]): Active | IC50 [2]: 8.6 µM | inhibition [18]: Active

Cc1cc(C)cc(-n2c(N)c(NC(=O)c3c(C)c(O)c(C)c4c3OC(C)(C)C4)c(=O)n(C)c2=O)c1
inhibition (INH) (Mus musculus [1]): 15%

C=CC[C@@H]1/C=C(\C)C[C@H](C)C[C@H](OC)[C@H]2O[C@@](O)(C(=O)C(=O)N3CCCC[C@H]3C(=O)O[C@H](/C(C)=C/[C@@H]3CC[C@@H](O)[C@H](OC)C3)[C@H](C)[C@@H](O)CC1=O)[C@H](C)C[C@@H]2OC [TACROLIMUS ANHYDROUS]
inhibition (INH) (Mus musculus [1]): 53%

Cc1c(C)c2c(c(C)c1O)CC[C@@](C)(C(=O)Nc1c(N)n(-c3ccccc3)c(=O)n(C)c1=O)O2
IC50 [2]: 12.1 µM | IC50 [3]: 44 µM

Cc1c(O)c(C)c(C(=O)Nc2c(N)n(-c3cccc(F)c3)c(=O)n(C)c2=O)c2c1CC(C)(C)O2
inhibition (INH) (Mus musculus [1]): 10%
